High-throughput results deposited in PubChem by several laboratories.
This is a sample that favours compounds with a hit; in the whole collection about 5.8% have one here.
HIV Rev-RRE inh: HIV-1 Rev-RRE binding inhibitors, primary screen, biochemical, FRET, protein-RNA interaction; P05866; Rev peptide-RRE RNA binding; inhibition, % at 8 µM; 97,000 compounds, 0.79% hits; AID 704, 2007;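 active means inhibition above the screen-wide mean plus 3 SD, cut at about 35% in these data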;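 further: 0% = median DMSO wells and 100% = median Neomycin B control wells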
Target sequence (P05866 whole entry, looked up): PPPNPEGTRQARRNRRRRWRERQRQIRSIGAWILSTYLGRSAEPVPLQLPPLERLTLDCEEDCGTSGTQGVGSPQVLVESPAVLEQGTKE
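assay system = Cy5-tagged RRE RNA duplex with fluorescein-tagged Rev peptide | incubation = 5 + 15 min at 25 °C | also added = labelled Rev peptide | measure = % inhibition of FRET ratio versus controls | benchmarks = DMSO wells as 0% and neomycin B wells as 100% inhibition | measured by = FRET fluorescence readout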
Plk1 PBD FP: Plk1 polo box domain binding inhibitors, primary screen, biochemical, fluorescence polarization; Serine/threonine-protein kinase PLK1 (Homo sapiens), P53350; Plk1 PBD phosphopeptide binding; inhibition, %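 (tested at about 20 µM)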; 97,000 compounds, 0.13% hits; AID 693, 2007; in the data active means inhibition above about 34%, passing the limit was not always enough
Target sequence (P53350 whole entry, looked up, the tested form may be a part): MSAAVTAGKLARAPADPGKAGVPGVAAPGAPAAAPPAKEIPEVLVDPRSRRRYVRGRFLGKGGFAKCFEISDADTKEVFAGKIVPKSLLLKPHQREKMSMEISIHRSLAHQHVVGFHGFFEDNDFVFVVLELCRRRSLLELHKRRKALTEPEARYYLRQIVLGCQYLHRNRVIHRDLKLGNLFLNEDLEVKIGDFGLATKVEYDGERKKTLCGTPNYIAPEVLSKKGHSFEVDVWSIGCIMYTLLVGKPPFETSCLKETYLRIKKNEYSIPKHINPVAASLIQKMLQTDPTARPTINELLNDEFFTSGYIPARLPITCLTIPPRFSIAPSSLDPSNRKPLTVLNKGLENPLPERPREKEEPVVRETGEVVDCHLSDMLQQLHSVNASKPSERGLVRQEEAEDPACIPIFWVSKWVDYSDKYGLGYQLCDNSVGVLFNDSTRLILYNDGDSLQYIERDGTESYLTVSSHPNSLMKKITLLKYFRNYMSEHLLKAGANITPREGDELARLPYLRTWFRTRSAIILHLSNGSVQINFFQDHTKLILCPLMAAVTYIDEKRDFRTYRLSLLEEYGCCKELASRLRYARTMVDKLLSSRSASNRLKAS
FAK blocker: FAK kinase inhibitors, primary screen, biochemical. Focal adhesion kinase 1 (Homo sapiens), Q05397. biochemical FAK kinase activity assay. inhibition, %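 (tested at 7 µM)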. 97,000 compounds, 0.84% hits. AID 727, 2007; in the data active means inhibition above about 19%;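 further: 0% = DMSO and 100% = reference compound high control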
Cav32 inh: Cav3.2 calcium influx blockers – cell-based, Fluo-4 calcium fluorescence, FDSS, MLSMR library, primary screen; 100,000 compounds, 4% hits; Cav3.2-expressing cells; hits give low values; Voltage-dependent T-type calcium channel subunit alpha-1H (Homo sapiens), O95180; B-score at 10 µM;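 active means single-dose well whose peak fluorescence ratio is a statistical outlier from its plate by either plate-standardised score or position-corrected B-score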
PLK1 kinase inh: human PLK1 kinase inhibitors, primary screen, biochemical, TR-FRET. Serine/threonine-protein kinase PLK1 (Homo sapiens), P53350. recombinant PLK1 kinase, TR-FRET peptide phosphorylation. inhibition, % at 10 µM. 97,000 compounds, 0.53% hits. AID 619, 2007;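 active means inhibition of 50% or more in the single-concentration screen; inactive means inhibition below 50%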;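 further: 0% = DMSO max control and 100% = H-89 dihydrochloride min control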
PTK2B oligo ant: antagonists of Pyk2 self-association, primary screen, Q293 cells, FERM NanoBiT luminescence, HTS; Protein-tyrosine kinase 2-beta (Homo sapiens), Q14289; hits give low values; z-score (the deposit names both 25 µM and 10 µM); 99,000 compounds, 0.83% hits;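 active means Z-score of -3 or lower, scaled per plate to the spread of control and sample wells; inactive means z-score above -3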;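 further: negative z-score means lost luminescence so less FERM oligomerization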
Numbers without * were called inactive; . = not tested or not shown; [ ] = another dose, or the depositor's remark.

SMILES | HIV Rev-RRE inh | Plk1 PBD FP | FAK blocker | Cav32 inh | PLK1 kinase inh | PTK2B oligo ant
COC(=O)C1=C(CSc2nc3c(cc2C#N)CN(C)CC3)OC(N)=C(C#N)C1c1ccccc1F (stereo unspecified) | 54* | -26 | 14 | -0.55 | 0 | 0.13
CC(NC(=O)c1ccccc1NC(=O)CSc1nnnn1C)c1ccccc1 (stereo unspecified) | 10 | 12 | -1 | 1.2 | -7 | -0.32
CC(C)(C)c1ccc(CSc2nnc(-c3ccccn3)n2Cc2ccco2)cc1 | 6 | -33 | 1 | . | -6 | -2.4
CCN(CC)C(=O)N1CCc2ccccc2C1CN1C(=O)c2ccccc2C1=O (stereo unspecified) | 8 | -10 | 3 | -4.2* | -4 | -0.62
Cc1cccc(C)c1N(CC(=O)Nc1cc(Cl)ccc1Oc1ccccc1)S(C)(=O)=O | 11 | -41 | -11 | -5.6* | -6 | -1.4
O=C(Nc1ccc(Cl)cc1)[C@@H]1[C@@H]2C(=O)N(c3ccc4ccccc4c3)C(=O)[C@@H]2[C@H]2C=CC=NN21 | 7 | -3 | 0 | -8.6* | 1 | 0.37
Cc1ccc(N(CC(=O)N2CC(=O)Nc3ccccc32)S(=O)(=O)c2ccc3c(c2)OCCO3)cc1 | 13 | -9 | 6 | -1.7 | -1 | -2.8
Cc1ccc(C2CC(=O)N3CN(c4ccc(Br)cc4)CSC3=C2C#N)o1 (stereo unspecified) | 45* | 0 | 5 | -4 | -1 | -0.26
Cc1ccc(NC(=O)N(Cc2cccnc2)Cc2ccco2)cc1C | -1 | 14 | -7 | 2 | 0 | 0.01
CCN(CC)S(=O)(=O)c1ccc(Br)c(OC)c1 | 4 | 20 | -2 | -0.4 | -7 | -0.33
CCOC(=O)c1ccc(NC(=O)Nc2ccc(OC)c(OC)c2)cc1 | 4 | -6 | 1 | 0.45 | 51* | 0.07
COC(=O)c1ccc(NC(=O)CCn2c(=O)oc3ccccc32)cc1 | 0 | -5 | -6 | -0.072 | -2 | -0.1
Cn1c(CSc2nc3ccc(Br)cc3[nH]2)nc2ccccc21 | 4 | 7 | 5 | -0.035 | -6 | -1.5
CCOc1ccccc1N(CC(=O)NC1CCCCC1)S(C)(=O)=O | . | . | . | . | . | -0.53
COc1ccc(-c2[nH]ncc2/C=C(/C#N)C(=O)NC2CCCCCC2)cc1 | 14 | -8 | 8 | -0.78 | -7 | -2
COc1ccc(CNC(=O)C(c2cccs2)N(Cc2ccco2)C(=O)Cc2cccs2)cc1 (stereo unspecified) | 7 | 13 | 3 | -7.2* | -9 | -0.76
CCCCCCOC(=O)Nc1ccc(S(=O)(=O)Nc2cccc([N+](=O)[O-])c2)cc1 | . | . | . | . | . | 0.63
COc1cccc(-c2cn3nc(C)c(C)nc3n2)c1 | 40* | -19 | 3 | 0.036 | -9 | 0.2
COC(=O)C1=CN(C)C=C(C(=O)OC)C1c1ccc(O)c(OC)c1 | 5 | 7 | 2 | 0.048 | -4 | -0.39
Cn1c(SCC(=O)NCCc2ccccc2)nnc1-c1ccco1 | 2 | 4 | -2 | 0.11 | -8 | -0.05
Cc1cccc(N(CC(=O)NC2CCCC2)C(=O)c2cc3cc4cccc(C)c4nc3s2)c1C | 1 | 14 | 1 | -3.3* | -8 | -0.55
COCCn1nnnc1C(c1ccc(OC)cc1OC)N1CCN(c2ccccc2F)CC1 (stereo unspecified) | 5 | -6 | 5 | -0.12 | -3 | -4.4*
CCCCn1c(=NC(=O)c2cccnc2)c(C#N)cc2c(=O)n3cccc(C)c3nc21 | 49* | -3 | 2 | . | -20 | -0.7
O=C(CCNc1ccc(F)cc1)c1ccco1 | 2 | -23 | 2 | -0.013 | -9 | 0.28
COc1ccc(-n2c(Cc3cccn3C)nnc2SCC(N)=O)cc1 | -1 | 46 | -3 | -0.28 | 1 | .
SMILES | HIV Rev-RRE inh | Plk1 PBD FP | FAK blocker | Cav32 inh | PLK1 kinase inh | PTK2B oligo ant
O=c1[nH]c2cc(Br)cnc2nc1/C=C(\O)c1ccc(F)cc1 | 60* | -31 | 2 | -1.5 | -7 | 0.89
COCCNC(=O)COC(=O)/C=C/c1c(C)nn(Cc2ccc(Cl)cc2Cl)c1Cl | 6 | -20 | -2 | -1.3 | -14 | -0.61
NC(=O)SCC(=O)Nc1ccc(Cl)cc1 | 10 | -1 | -1 | -4 | -10 | 0.01
Cc1cc(NC(=O)Cn2c(C)nc3ccccc3c2=O)ccc1Br | 2 | -3 | 2 | -2.2 | 0 | -0.19
Cc1ccc(C)c(N(CC(=O)Nc2cc(Cl)ccc2Oc2ccccc2)S(C)(=O)=O)c1 | 5 | -25 | -3 | . | -9 | -2
CCOC(=O)c1cccc(NS(=O)(=O)c2ccc(NC(C)=O)cc2)c1 | 3 | -7 | 2 | -2.6 | -10 | -0.88
COC(=O)c1cc2sccc2n1CC(=O)Nc1cccc(SC)c1 | . | . | . | -1 | . | -3.6*
CS(=O)(=O)NCCSCc1ccco1 | 2 | 5 | 2 | -0.27 | -2 | 0.1
CCOC(=O)C1=C(c2ccccc2)Nc2ncnn2C1c1cccc(OC)c1OC (stereo unspecified) | 7 | 2 | 4 | 3.4* | -12 | -1.1
CCOc1cc(NC(=O)c2ccccc2C)c(OCC)cc1NC(=O)C1=Cc2ccccc2OC1 | 11 | -11 | 2 | 0.15 | -10 | -0.21
COc1ccccc1N1CCN(C(=O)c2ccncc2)CC1 | 10 | -28 | 4 | 1.1 | -12 | -0.45
Cc1ccc2cccnc2c1NC(=S)NC(=O)c1ccccc1 | 0 | -16 | -6 | 0.35 | -12 | -0.54
CCOc1cc(/C=C2\C(=O)N(c3nc(-c4ccc(Br)cc4)cs3)N=C2c2ccccc2)ccc1O | 58* | 4 | 3 | . | -20 | -0.62
O=C1C=C(O)c2cccc(O)c2C1=O | . | . | . | 0.54 | . | .
Cc1n[nH]c(C)c1CCOc1ccc(C(C)C)cc1 | 3 | 1 | 0 | -5.4* | -4 | -1.8
CC(C)c1nc(SCC(=O)Nc2ccc(N3CCOCC3)cc2)c2ccccc2n1 | -6 | 3 | 34* | -3 | -6 | -0.28
Cc1cc(C(=O)CSc2nnc(-c3cccs3)n2Cc2ccccc2)c(C)n1C | -3 | -4 | -1 | -3.7 | -12 | -0.29
FC(F)(F)c1cccc(-n2cccc2/C=N/n2cnnc2)c1 | -1 | 0 | -2 | 0.29 | -9 | 0.62
CCC1=C(OC(=O)N(CC)CC)N2C(=O)OC(=NCCOC)[C@]2(Cc2ccccc2)[C@H]2C1=CC[C@H]1C(=O)N(C)C(=O)[C@H]12 | . | . | . | 0.034 | . | .
O=C(/C=C/c1ccc(Cl)cc1)N1CCN(c2ccc(Cl)cc2[N+](=O)[O-])CC1 | 8 | 1 | 1 | -7.5* | -4 | 0.09
Oc1ccc(C(c2nnnn2C2CCCC2)N2CCc3ccccc3C2)cc1 (stereo unspecified) | 10 | 16 | 1 | -6.9* | -4 | -0.2
COc1ccc(C(=O)NNC(=S)NC(=O)c2ccco2)cc1 | 1 | -5 | 1 | -5.5* | -3 | 2.4
